Laboratory results: ChEMBL document CHEMBL1149087, “Anticancer and antimalarial efficacy and safety of artemisinin-derived trioxane dimers in rodents” (J Med Chem, 2004)
Where a name gives a salt, the structure may show the parent alone.

Columns and labels:
Mus musculus [1] = test: Compound was tested for number of animals that remain safe when administered intraperitoneally in mice (total no of deaths =125); 0/3; assay type: functional
Mus musculus [2] = test: Compound was tested for number of animals that remain safe when administered intraperitoneally in mice (total no of deaths =250); 0/3; assay type: functional
Plasmodium falciparum = test: In vitro antimalarial activity for Plasmodium falciparum NF54 infected mice (Mus musculus); assay type: functional, organism-based
In short: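 In vitro antimalarial assay run in quadruplicate, with artemisinin as concurrent control (n = 3). EC50 taken from fitted dose-response curves.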

TRAMP-C2H = test: Inhibitory concentration to inhibit growth of C2H prostate cancer cell line by using MTT assay; assay type: functional, cell-based; conditions: Mus musculus
In short: (§1)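 TRAMP mouse prostate cancer clonal lines, seeded at 2.5×10^4 (C1A), 2.0×10^4 (C2D, C2G) or 1.5×10^4 (C2H) cells/mL. Grown in DMEM high glucose with 10% FBS, insulin, pen-strep and 10^-8 M dihydrotestosterone at 37 °C, 5% CO2. After 24 h, switched to phenol-free medium with ethanol-dissolved compound. MTT read-out at 0, 24, 48 and 72 h: 4 h MTT, then SDS/HCl solubilisation overnight.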

[3] = Therapeutic index expressed as maximum tolerated / ED50 intravenously was determined; conditions: iv; read-out: Therapeutic index
In short: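 Therapeutic index calculated as maximum tolerated single ip dose in mice divided by iv ED50 (mg/kg/day × 4).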

Mus musculus [4] = test: Compound was tested for number of animals that remain safe when administered intraperitoneally in mice (total no of deaths =750); 3/3; assay type: functional
TRAMP-C1A = test: Inhibitory concentration to inhibit growth of C1A prostate cancer cell line by using MTT assay; assay type: functional, cell-based; conditions: Mus musculus; in short: as §1
C2D cell line = test: Inhibitory concentration to inhibit growth of C2D prostate cancer cell line by using MTT assay; assay type: functional, cell-based, Homo sapiens; conditions: Mus musculus; in short: as §1
Mus musculus [5] = test: Compound was tested for number of animals that remain safe when administered intraperitoneally in mice (total no of deaths =500); 1/3; assay type: functional
C2G cell line = test: Inhibitory concentration to inhibit growth of C2G prostate cancer cell line by using MTT assay; assay type: functional, cell-based, Homo sapiens; conditions: Mus musculus; in short: as §1
Mus musculus [6] = test: Compound was tested for number of animals that remain safe when administered intraperitoneally in mice (dose 250 mg/kg); deaths 1/3
Mus musculus [7] = species on record: Mus musculus; test: Compound was tested for weight gain in mice; markedly reduced; assay type: functional, organism-based
Mus musculus [8] = test: Compound was tested for number of animals that remain safe when administered intraperitoneally in mice (dose 125 mg/kg); deaths 0/3
Mus musculus [9] = test: Compound was tested for number of animals that remain safe when administered intraperitoneally in mice (dose 500 mg/kg); deaths 3/3
Mus musculus [10] = species on record: Mus musculus; test: Compound was tested for weight gain in mice; reduced; assay type: functional, organism-based
Mus musculus [11] = test: Compound was tested for number of animals that remain safe when administered intraperitoneally in mice (total no of deaths =500); 3/3; assay type: functional
Mus musculus [12] = test: Compound was tested for number of animals that remain safe when administered intraperitoneally in mice (total no of deaths =750); 2/3; assay type: functional
Mus musculus [13] = test: Compound was tested for number of animals that remain safe when administered intraperitoneally in mice (total no of deaths =250); 1/3; assay type: functional

Q: For `C[C@H]1[C@H](OC(=O)CCC(=O)OCC(COC(=O)CCC(=O)O[C@@H]2O[C@@H]3O[C@]4(C)CC[C@H]5[C@H](C)CC[C@@H]([C@H]2C)[C@@]35OO4)C(=O)O)O[C@@H]2O[C@]3(C)CC[C@H]4[C@H](C)CC[C@@H]1[C@@]24OO3` (stereo not given in full), which Therapeutic index (Mus musculus [1]) is on record?
A: The Therapeutic index was 0 mg/kg.

Q: And the Therapeutic index (Mus musculus [2])?
A: The Therapeutic index was 0 mg/kg.

Q: And the EC50 (Plasmodium falciparum)?
A: Its EC50 is 2.4 nM.

Q: And the IC50 (TRAMP-C2H)?
A: Its IC50 is 116 nM.

Q: What about the selectivity ratio [3] of the same molecule?
A: Its selectivity ratio is 167.

Q: What about the Therapeutic index (Mus musculus [4]) of the same molecule?
A: The Therapeutic index was 3 mg/kg.

Q: And the IC50 (TRAMP-C1A)?
A: The IC50 was 159 nM.

Q: And the IC50 (C2D cell line)?
A: Its IC50 is 231 nM.

Q: What about the Therapeutic index (Mus musculus [5]) of the same molecule?
A: The Therapeutic index was 1 mg/kg.

Q: What about the IC50 (C2G cell line) of the same molecule?
A: Its IC50 is 134 nM.

Q: For `C[C@H]1[C@H](OC(=O)CCC(=O)OCC(CO)COC(=O)CCC(=O)O[C@@H]2O[C@@H]3O[C@]4(C)CC[C@H]5[C@H](C)CC[C@@H]([C@H]2C)[C@@]35OO4)O[C@@H]2OC3(C)CC[C@H]4[C@H](C)CC[C@@H]1[C@@]24OO3` (single isomer, unassigned), which IC50 (TRAMP-C2H) is on record?
A: The IC50 was 9.2 nM.

Q: And the IC50 (TRAMP-C1A)?
A: The IC50 was 23.3 nM.

Q: And the IC50 (C2D cell line)?
A: Its IC50 is 18.5 nM.

Q: What about the IC50 (C2G cell line) of the same molecule?
A: Its IC50 is 15.4 nM.

Q: Which results are given for `C[C@H]1[C@H](OC(=O)CCC(=O)[O-])O[C@@H]2O[C@@]3(C)CC[C@H]4[C@H](C)CC[C@@H]1[C@@]24OO3.[Na+]` [SODIUM ARESUNATE]?
A: Deaths (Mus musculus [6]): 1 deaths; EC50 (Plasmodium falciparum): 1.5 nM; Activity (Mus musculus [7]): Weight gain markedly reduced; Deaths (Mus musculus [8]): 0 deaths; selectivity ratio [3]: 23; Deaths (Mus musculus [9]): 3 deaths

Q: With `C[C@H]1[C@H](OC(=O)CCC(=O)OCC(COC(=O)CCC(=O)O[C@@H]2O[C@@H]3O[C@]4(C)CC[C@H]5[C@H](C)CC[C@@H]([C@H]2C)[C@@]35OO4)COC(=O)c2cc[n+]([O-])cc2)O[C@@H]2O[C@]3(C)CC[C@H]4[C@H](C)CC[C@@H]1[C@@]24OO3` (stereo not given in full) as the molecule, how does the Therapeutic index (Mus musculus [1]) read?
A: The Therapeutic index was 0 mg/kg.

Q: And the Activity (Mus musculus [10])?
A: The Activity was “Weight gain reduced”.

Q: What about the EC50 (Plasmodium falciparum) of the same molecule?
A: The EC50 was 0.53 nM.

Q: And the Therapeutic index (Mus musculus [11])?
A: The Therapeutic index was 3 mg/kg.

Q: And the Therapeutic index (Mus musculus [12])?
A: The Therapeutic index was 2 mg/kg.

Q: What about the IC50 (TRAMP-C2H) of the same molecule?
A: The IC50 was 36.1 nM.

Q: What about the selectivity ratio [3] of the same molecule?
A: The selectivity ratio was 156.

Q: And the Therapeutic index (Mus musculus [13])?
A: Its Therapeutic index is 1 mg/kg.

Q: And the IC50 (TRAMP-C1A)?
A: Its IC50 is 84.6 nM.

Q: And the IC50 (C2D cell line)?
A: The IC50 was 62.1 nM.

Q: And the IC50 (C2G cell line)?
A: The IC50 was 47.4 nM.

Q: Which IC50 (TRAMP-C2H) does the source give for `COc1cccc2c1C(=O)c1c(O)c3c(c(O)c1C2=O)C[C@@](O)(C(=O)CO)C[C@@H]3O[C@H]1C[C@H](N)[C@H](O)[C@H](C)O1` [DOXORUBICIN] here?
A: The IC50 was 30.3 nM.

Q: What about the IC50 (TRAMP-C1A) of the same molecule?
A: Its IC50 is 75.9 nM.

Q: What about the IC50 (C2D cell line) of the same molecule?
A: Its IC50 is 46.5 nM.

Q: And the IC50 (C2G cell line)?
A: The IC50 was 28.7 nM.

Q: What does the source list for `Nc1ccn([C@@H]2O[C@H](CO)[C@@H](O)C2(F)F)c(=O)n1` [GEMCITABINE HYDROCHLORIDE]?
A: IC50 (TRAMP-C2H): 4.7 nM; IC50 (TRAMP-C1A): 9 nM; IC50 (C2D cell line): 11.9 nM; IC50 (C2G cell line): 3.7 nM

Q: With `C[C@@H]1CC[C@H]2[C@@H](C)C(=O)O[C@@H]3O[C@@]4(C)CC[C@@H]1[C@]32OO4` [ARTEMISININ] as the molecule, how does the EC50 (Plasmodium falciparum) read?
A: Its EC50 is 8.8 nM.
